Measured values reported in ChEMBL document CHEMBL4680121, “Development of (4-methoxyphenyl)-1H-tetrazol-5-amine regioisomers as a new class of selective antitubercular agents” (Eur J Med Chem, 2020).
Converted amounts (≈) assume the structure as drawn.

Experiments:
Escherichia coli = assay: Antibacterial activity against Escherichia coli ATCC 25922 assessed as bacterial growth inhibition measured after 18 hrs by two-fold serial microdilution method; type: functional
In short: (§1)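 Two-fold serial broth microdilution in MH II medium following modified CLSI procedures. Compounds were dissolved in DMSO and diluted in medium to at most 1% solvent, tested from 0.03125 to 512 μg/ml. Final inoculum 10^6 CFU/ml. MIC was taken as the lowest concentration with no visible growth after 18 h at 35 °C.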

[1] = system: Staphylococcus epidermidis; assay: Antibacterial activity against Staphylococcus epidermidis ATCC 35984/RP62A assessed as bacterial growth inhibition measured after 18 hrs by two-fold serial microdilution method; type: functional; in short: as §1
[2] = system: Staphylococcus epidermidis; assay: Antibacterial activity against Staphylococcus epidermidis ATCC 12228 assessed as bacterial growth inhibition measured after 18 hrs by two-fold serial microdilution method; type: functional; in short: as §1
[3] = system: Staphylococcus epidermidis; assay: Antibacterial activity against Staphylococcus epidermidis ATCC 1457 assessed as bacterial growth inhibition measured after 18 hrs by two-fold serial microdilution method; type: functional; in short: as §1
Staphylococcus aureus [4] = assay: Antibacterial activity against Staphylococcus aureus ATCC 6538 assessed as bacterial growth inhibition measured after 18 hrs by two-fold serial microdilution method; type: functional; in short: as §1
Staphylococcus aureus [5] = assay: Antibacterial activity against Staphylococcus aureus NCTC 4163 assessed as bacterial growth inhibition measured after 18 hrs by two-fold serial microdilution method; type: functional; in short: as §1
Pseudomonas aeruginosa [6] = assay: Antibacterial activity against Pseudomonas aeruginosa NCTC 6749 assessed as bacterial growth inhibition measured after 18 hrs by two-fold serial microdilution method; type: functional; in short: as §1
Pseudomonas aeruginosa [7] = assay: Antibacterial activity against Pseudomonas aeruginosa PAO1 assessed as bacterial growth inhibition measured after 18 hrs by two-fold serial microdilution method; type: functional; in short: as §1
Klebsiella pneumoniae = assay: Antibacterial activity against Klebsiella pneumoniae ATCC 10031 assessed as bacterial growth inhibition measured after 18 hrs by two-fold serial microdilution method; type: functional; in short: as §1
Proteus vulgaris = assay: Antibacterial activity against Proteus vulgaris NCTC 4635 assessed as bacterial growth inhibition measured after 18 hrs by two-fold serial microdilution method; type: functional; in short: as §1
[8] = system: Mycobacterium tuberculosis; assay: Antitubercular activity against Mycobacterium tuberculosis H37Rv ATCC 25618 assessed as inhibition of microbial growth by classical test tube method; type: functional
In short: (§2)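 Classical test-tube serial dilution in Youmans' modified Proskauer–Beck liquid medium with 10% bovine serum. Inoculum came from 14-day-old cultures. Compounds were given as DMSO solutions (stock 10 mg/ml), diluted geometrically in medium to 3.1–100 µg/ml, and incubated at 37 °C. MIC is the minimum concentration inhibiting growth relative to a no-compound control.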

[9] = system: Mycobacterium tuberculosis; assay: Antitubercular activity against Mycobacterium tuberculosis Spec.192 assessed as inhibition of microbial growth by classical test tube method; type: functional; in short: as §2
[10] = system: Mycobacterium intracellulare; assay: Antimycobacterial activity against Mycobacterium intracellulare assessed as inhibition of microbial growth incubated for 1 week by MABA method; type: functional; settings: 168 h, time 1 weeks
In short: (§3)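 Microplate Alamar Blue assay using two-fold serial microdilution in Middlebrook 7H9 broth with 10% OADC, compounds 0.125–512 µg/ml from DMSO stocks. Inoculum came from fresh LJ culture, was adjusted to McFarland 1 and diluted 1:20. Plates were incubated 1 week at 37 °C, Alamar blue was added and plates were re-incubated 24 h. MIC was the lowest concentration preventing the blue-to-pink change. Each plate carried growth and sterile controls.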

[11] = system: Mycobacterium tuberculosis; assay: Antitubercular activity against Mycobacterium tuberculosis H37Rv ATCC 25618 assessed as inhibition of microbial growth incubated for 1 week by MABA method; type: functional; settings: H37Rv ATCC 25618, 168 h, time 1 weeks
In short: (§4)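 Microplate Alamar Blue assay in Middlebrook 7H9 broth with 10% OADC. Inoculum from fresh LJ culture was adjusted to McFarland 1 and diluted 1:20. DMSO stocks were two-fold serially diluted to final 0.125–512 µg/ml, with growth and sterile controls. Plates ran 1 week at 37 °C, then Alamar blue was added for 24 h. MIC is the lowest concentration preventing the blue-to-pink change.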

[12] = system: Mycobacterium tuberculosis; assay: Antitubercular activity against Mycobacterium tuberculosis Spec.192 assessed as inhibition of microbial growth incubated for 1 week by MABA method; type: functional; settings: Mycobacterium tuberculosis, 192, 168 h; time 1 weeks; in short: as §4
Mycobacterium avium = assay: Antimycobacterial activity against Mycobacterium avium assessed as inhibition of microbial growth incubated for 1 week by MABA method; type: functional; settings: 168 h, time 1 weeks; in short: as §4
Mycobacterium kansasii = assay: Antibacterial activity against Mycobacterium kansasii assessed as inhibition of microbial growth incubated for 1 week by MABA method; type: functional; settings: 168 h, time 1 weeks; in short: as §3
[13] = system: Mycobacterium scrofulaceum; assay: Antibacterial activity against Mycobacterium scrofulaceum assessed as inhibition of microbial growth incubated for 1 week by MABA method; type: functional; settings: 168 h, time 1 weeks; in short: as §3
[14] = system: Mycolicibacterium fortuitum; assay: Antibacterial activity against Mycobacterium fortuitum assessed as inhibition of microbial growth incubated for 1 week by MABA method; type: functional; settings: 168 h, time 1 weeks; in short: as §3
Mycobacterium xenopi = assay: Antibacterial activity against Mycobacterium xenopi assessed as inhibition of microbial growth incubated for 1 week by MABA method; type: functional; settings: 168 h, time 1 weeks; in short: as §3
V79 [15] = assay: Cytotoxicity against Chinese Hamster V79 cells assessed as reduction in cell viability measured after 72 hrs by MTT assay; type: cell-based; settings: Cricetulus griseus, V79, 72 h
In short: (§5)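 MTT viability assay on cells grown in DMEM with 10% heat-inactivated FBS, penicillin/streptomycin and 20 mM HEPES at 37 °C/5% CO2. Cells were seeded at 1×10^4 per well and allowed to adhere for 24 h, then the medium was refreshed. Compounds were added at 20–140 μM for 72 h at 37 °C, followed by MTT (0.5 mg/mL in serum-free medium) for 4 h. Untreated cells served as control. IC50 is the concentration giving 50% growth inhibition versus control.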

HaCaT [16] = assay: Cytotoxicity against human HaCaT cells assessed as reduction in cell viability measured after 72 hrs by MTT assay; type: cell-based; in short: as §5
V79 [17] = assay: Cytotoxicity against Chinese Hamster V79 cells assessed as reduction in cell viability at 100 uM measured after 72 hrs by MTT assay; type: cell-based, Cricetulus griseus; settings: v79, 72 h; in short: as §5
HaCaT [18] = assay: Cytotoxicity against human HaCaT cells assessed as reduction in cell viability at 100 uM measured after 72 hrs by MTT assay; type: cell-based; in short: as §5
[19] = system: Mycobacterium scrofulaceum; assay: Potency index, ratio of isoniazid MIC to test compound MIC for antibacterial activity against Mycobacterium scrofulaceum assessed as inhibition of microbial growth incubated for 1 week by MABA method; type: functional; settings: time 1 weeks

SMILES	MIC (Escherichia coli) [µg/mL]	MIC [1] [µg/mL]	MIC [2] [µg/mL]	MIC [3] [µg/mL]	MIC (Staphylococcus aureus [4]) [µg/mL]	MIC (Staphylococcus aureus [5]) [µg/mL]	MIC (Pseudomonas aeruginosa [6]) [µg/mL]	MIC (Pseudomonas aeruginosa [7]) [µg/mL]	MIC (Klebsiella pneumoniae) [µg/mL]	MIC (Proteus vulgaris) [µg/mL]	MIC [8] [µg/mL]	MIC [9] [µg/mL]	MIC [10] [µg/mL]	MIC [11] [µg/mL]	MIC [12] [µg/mL]	MIC (Mycobacterium avium) [µg/mL]	MIC (Mycobacterium kansasii) [µg/mL]	MIC [13] [µg/mL]	MIC [14] [µg/mL]	MIC (Mycobacterium xenopi) [µg/mL]	other results
COc1ccc(NC(=S)Nc2cccc(Cl)c2)cc1	> 256	> 256	> 256	> 256	> 256	> 256	> 256	> 256	> 256	> 256	100	100									
COc1ccc(Nc2nnnn2-c2cccc(Cl)c2)cc1	> 256	> 256	> 256	> 256	> 256	> 256	> 256	> 256	> 256	> 256			128	8	8	64	512	2	512	512	IC50 (V79 [15]): 124 µM; IC50 (HaCaT [16]): 103 µM; Activity (V79 [17]): Non-Toxic; Activity (HaCaT [18]): Non-Toxic; Ratio [19]: 32
COc1ccc(-n2nnnc2Nc2cccc(F)c2)cc1	> 256	128 (≈ 449 µM)	32 (≈ 112 µM)	256 (≈ 897 µM)	64 (≈ 224 µM)	128 (≈ 449 µM)	> 256	> 256	> 256	> 256			64	8	8	128	512	16	256	512	IC50 (V79 [15]): 248 µM; IC50 (HaCaT [16]): 127 µM; Activity (V79 [17]): Non-Toxic; Activity (HaCaT [18]): Non-Toxic; Ratio [19]: 4
COc1ccc(NC(=S)Nc2ccc(Cl)cc2)cc1	> 256	> 256	> 256	> 256	> 256	> 256	> 256	> 256	> 256	> 256	50	50									
COc1ccc(NC(=S)Nc2cccc(Br)c2)cc1	> 256	> 256	> 256	> 256	> 256	> 256	> 256	> 256	> 256	> 256	50	50									
COc1ccc(NC(=S)Nc2ccccc2Br)cc1	> 256	> 256	> 256	> 256	> 256	> 256	> 256	> 256	> 256	> 256	50	50									
COc1ccc(NC(=S)Nc2ccc(Br)cc2)cc1	> 256	> 256	> 256	> 256	> 256	> 256	> 256	> 256	> 256	> 256	25	25									
COc1ccc(Nc2nnnn2-c2cccc(F)c2)cc1	> 256	> 256	> 256	> 256	> 256	> 256	> 256	> 256	> 256	> 256			64	16	16	128	256	16	256	128	IC50 (V79 [15]): 123 µM; IC50 (HaCaT [16]): 101 µM; Activity (V79 [17]): Non-Toxic; Activity (HaCaT [18]): Non-Toxic; Ratio [19]: 4
CC[C@@H](CO)NCCN[C@@H](CC)CO [ETHAMBUTOL]											< 3.1	< 3.1		2	2						
NNC(=O)c1ccncc1 [ISONIAZID]											6.25	6.25	64	0.125	0.125	32	32	64	128	64	
CO[C@H]1/C=C/O[C@@]2(C)Oc3c(C)c(O)c4c(O)c(c(/C=N/N5CCN(C)CC5)c(O)c4c3C2=O)NC(=O)/C(C)=C\C=C\[C@H](C)[C@H](O)[C@@H](C)[C@@H](O)[C@@H](C)[C@H](OC(C)=O)[C@@H]1C [RIFAMPIN]											< 3.1	< 3.1		1	1						
CN[C@@H]1[C@H](O[C@H]2[C@H](O[C@H]3[C@H](O)[C@@H](O)[C@H](N=C(N)N)[C@@H](O)[C@@H]3N=C(N)N)O[C@@H](C)[C@]2(O)C=O)O[C@@H](CO)[C@H](O)[C@H]1O [STREPTOMYCIN]											< 3.1	< 3.1		1	1						
